Screens from PubChem BioAssay.
IDH1 R132H inh = blocks human IDH1 R132H reductase activity; O75874; diaphorase/resazurin fluorescence, 60 min; AID 624101; 70,000 tested, 0.18% active; inhibition, % at 10 µM; in the data active = inhibition above about 34%; inconclusive = no clear call, values can overlap the other calls; inactive = below about 11%
Target sequence (O75874 whole entry R132H): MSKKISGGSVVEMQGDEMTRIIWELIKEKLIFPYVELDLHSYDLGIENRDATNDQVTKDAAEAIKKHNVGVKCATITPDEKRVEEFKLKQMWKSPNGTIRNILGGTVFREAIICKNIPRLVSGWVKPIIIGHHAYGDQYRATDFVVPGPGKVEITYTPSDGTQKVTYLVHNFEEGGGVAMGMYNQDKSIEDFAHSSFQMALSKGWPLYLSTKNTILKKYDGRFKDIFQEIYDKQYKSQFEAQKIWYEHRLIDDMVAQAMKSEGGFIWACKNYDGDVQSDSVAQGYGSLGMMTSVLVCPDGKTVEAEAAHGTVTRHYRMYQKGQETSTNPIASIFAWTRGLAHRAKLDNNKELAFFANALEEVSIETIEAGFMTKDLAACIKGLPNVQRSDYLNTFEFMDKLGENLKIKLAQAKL
GASC1 inh = KDM4C (human) demethylase inhibition; inhibition, % at 12.5 µM; 96,000 tested, 0.15% active; Q9H3R0; GST-KDM4C 2-372, H3K9me3 peptide, LANCE TR-FRET; AID 720574;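 active = mean replicate inhibition above about 25%, with at least 55% of replicates also reaching it, limit read from the data, passing the limit was not always enough; inconclusive = only one of those two conditions met; inactive = neither condition met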
Target sequence (Q9H3R0 2-372 limits assumed): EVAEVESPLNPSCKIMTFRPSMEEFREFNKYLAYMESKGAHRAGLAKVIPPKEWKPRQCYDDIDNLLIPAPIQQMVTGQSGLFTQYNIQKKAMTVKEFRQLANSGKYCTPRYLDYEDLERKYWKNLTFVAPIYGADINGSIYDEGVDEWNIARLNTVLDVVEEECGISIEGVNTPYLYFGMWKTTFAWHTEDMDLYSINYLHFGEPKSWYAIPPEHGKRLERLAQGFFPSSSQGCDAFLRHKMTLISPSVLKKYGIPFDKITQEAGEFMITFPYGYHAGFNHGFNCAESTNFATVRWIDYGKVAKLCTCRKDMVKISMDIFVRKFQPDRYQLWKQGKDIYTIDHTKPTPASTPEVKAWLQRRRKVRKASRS
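Material: GST-tagged GASC-1 (JMJD2C) catalytic fragment, aa 2-372. Input: enzyme final amount 10 nM. Medium: HEPES buffer, pH 7.5, plus ascorbate. Reagent: H3K9me3 peptide substrate, Fe(II), 2-oxoglutarate. Doses: single dose. Times: reaction 30 min RT, detection step 1 h RT. Measured by: LANCE TR-FRET. Evaluation: Fall in 671/618 emission ratio as inhibition.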
Pf Dd2 growth = P. falciparum Dd2 growth inhibition; AID 1159554; 94,000 tested, 2.3% active; SYBR Green, 72 h; stronger effect = lower value; activity change, % at 10 µM; in the data active = activity change below about -80%; inconclusive = no clear call, values can overlap the other calls
Tcruzi prolif = blocks T. cruzi growth in NIH3T3 culture | T. cruzi beta-gal in NIH3T3, GalScreen luminescence, 90 h | inhibition, % at 8.34 µM | 77,000 tested, 5.9% active;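 active = mean inhibition above about 93%, with at least 55% of replicates each passing it, limit read from the data, passing the limit was not always enough; inconclusive = only one of those two conditions holds; inactive = neither condition holds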
Each line names hits and unclear results; the compound was inactive in the other large screens. A selection: hits, their analogues and other compounds. The true share with any hit is near 5.8%.

COc1ccc(S(=O)(=O)N(C)C[C@H]2Oc3cc(C4=CCCC4)ccc3S(=O)(=O)N([C@H](C)CO)C[C@@H]2C)cc1	none
C[C@@H]1CN([C@H](C)CO)C(=O)c2cccc(NC(=O)Nc3ccccc3)c2O[C@@H]1CN(C)Cc1ccc(Cl)c(Cl)c1	Pf Dd2 growth -86 (no result: IDH1 R132H inh)
C[C@@H]1CCCCO[C@H](CN(C)Cc2ccc(C(F)(F)F)cc2)[C@H](C)CN([C@@H](C)CO)C(=O)c2cc(NC(=O)Cc3ccccc3)ccc2O1	none (no result: IDH1 R132H inh, GASC1 inh)
COc1ccc(NC(=O)N(C)C[C@H]2Oc3c(NC(=O)CCCCCC(=O)Nc4ccccc4N)cccc3C(=O)N([C@H](C)CO)C[C@H]2C)cc1	Pf Dd2 growth -86.7 (no result: Tcruzi prolif)
COc1ccccc1-c1ccc2c(c1)[C@@H]1[C@@H](CCN1C(=O)C1CCCCC1)[C@@H](CO)N2	Pf Dd2 growth -85 (no result: IDH1 R132H inh, GASC1 inh)
C[C@@H]1CCCCO[C@H](CN(C)Cc2ccncc2)[C@H](C)CN([C@@H](C)CO)C(=O)c2cc(NC(=O)CCC(F)(F)F)ccc2O1	IDH1 R132H inh 74.7, GASC1 inh 33.9
C[C@H](CO)N1C[C@H](C)[C@H](CN(C)Cc2ccc(Oc3ccccc3)cc2)Oc2ccc(NS(=O)(=O)c3ccc(Cl)cc3)cc2CC1=O	Pf Dd2 growth -86.8
COc1ccc(NC(=O)CN(c2ccc(Br)c(C)c2)S(C)(=O)=O)cc1Cl	none (no result: GASC1 inh, Pf Dd2 growth, Tcruzi prolif)
C[C@@H]1CN([C@@H](C)CO)C(=O)c2cccc(NC(=O)CCCCCC(=O)Nc3ccccc3N)c2O[C@@H]1CN(C)C(=O)NC1CCCCC1	Pf Dd2 growth -86.5 (no result: Tcruzi prolif)
C[C@H](NC(=O)C[C@@H]1C[C@H]2c3cc(NC(=O)NC4CCCCC4)ccc3O[C@H]2[C@@H](CO)O1)c1ccccc1	GASC1 inh 32
COc1cccc2cc(C(=O)CC3(O)C(=O)N(Cc4ccccc4)c4ccc(Br)cc43)c(=O)oc12 (stereo unspecified)	none (no result: GASC1 inh, Pf Dd2 growth, Tcruzi prolif)
CO[C@@H]1CN(C)C(=O)c2cc(NC(=O)Nc3cccc(Cl)c3)ccc2OC[C@@H](C)NC[C@@H]1C	Pf Dd2 growth -85
Cc1ccc(Cl)cc1NC(=O)CSc1nnc(-c2cccs2)n1C	none (no result: GASC1 inh, Pf Dd2 growth, Tcruzi prolif)
CO[C@@H]1CN(C)C(=O)c2ccc(NC(=O)Nc3ccc(C(F)(F)F)cc3)cc2OC[C@H](C)NC[C@H]1C	Pf Dd2 growth -95
O=C(c1noc2c1CCCC2)N(C1CCCCC1)C1CCCCC1	none (no result: GASC1 inh, Pf Dd2 growth, Tcruzi prolif)
C[C@@H]1CN([C@@H](C)CO)C(=O)c2cc(NC(=O)Nc3ccc(C(F)(F)F)cc3)ccc2O[C@H]1CN(C)C(=O)Nc1cccc2ccccc12	Pf Dd2 growth -87
CN1c2ccc(-c3ccccc3)cc2[C@@H]2[C@@H](CCN2C(=O)c2ccncc2)[C@H]1CO	none (no result: IDH1 R132H inh)
N#C[C@H]1[C@@H](c2ccc(-c3cccc(F)c3)cc2)[C@H](CO)N1C(=O)NC1CCCC1	none (no result: IDH1 R132H inh)
COc1ccc(NC(=O)CSc2nc(C)cc(C(F)(F)F)n2)c([N+](=O)[O-])c1	none (no result: GASC1 inh, Pf Dd2 growth, Tcruzi prolif)
O=S(=O)(N[C@H]1CC[C@H](CCn2cc(Cc3ccccc3)nn2)O[C@H]1CO)c1ccccc1F	GASC1 inh 34
C[C@H](CO)N1C[C@H](C)[C@H](CN(C)Cc2cccnc2)Oc2cc(-c3ccccc3F)ccc2S1(=O)=O	none
C[C@H]1CN([C@@H](C)CO)C(=O)c2ccccc2-c2ccccc2CO[C@@H]1CN(C)C(=O)Nc1ccc(-c2ccccc2)cc1	Pf Dd2 growth -86 (no result: IDH1 R132H inh, Tcruzi prolif)
C[C@@H]1CCCCO[C@@H](CN(C)Cc2ccc(C(F)(F)F)cc2)[C@H](C)CN([C@@H](C)CO)C(=O)c2cc(NC(=O)Cc3ccccc3)ccc2O1	Pf Dd2 growth -85.8
Cc1noc(C)c1NC(=O)Nc1ccc2c(c1)C(=O)N([C@H](C)CO)C[C@@H](C)[C@H](CN(C)Cc1ccc(Cl)c(Cl)c1)OCCCC[C@H](C)O2	Pf Dd2 growth -85.6 (no result: IDH1 R132H inh)
COC(=O)c1ccccc1NC(=O)C(C)NS(=O)(=O)c1cc(Cl)ccc1Cl (stereo unspecified)	none (no result: GASC1 inh, Pf Dd2 growth, Tcruzi prolif)
OC[C@@H]1Nc2ccc(-c3cccc(F)c3)cc2[C@@H]2[C@H]1CCN2Cc1ccc(F)cc1	Pf Dd2 growth -81 (no result: IDH1 R132H inh)
CCC(C)C(Nc1ncnc2c1oc1ccccc12)C(=O)O (stereo unspecified)	none (no result: GASC1 inh, Pf Dd2 growth, Tcruzi prolif)
COCCNC(=O)c1ccccc1-c1nc(-c2ccc(Cl)cc2)no1	none (no result: GASC1 inh, Pf Dd2 growth, Tcruzi prolif)
CO[C@@H]1CN(C)C(=O)c2ccc(NC(=O)c3ccc(-c4ccccc4)cc3)cc2OC[C@H](C)NC[C@@H]1C	Pf Dd2 growth inconclusive
C[C@@H]1CN([C@@H](C)CO)C(=O)c2cccc(NS(C)(=O)=O)c2O[C@@H]1CN(C)S(=O)(=O)c1cccs1	none
C[C@@H]1CCCCO[C@@H](CN(C)C(=O)Nc2ccccc2)[C@@H](C)CN([C@H](C)CO)C(=O)c2cc(NC(=O)NC3CCCCC3)ccc2O1	none
Cc1ccc(S(=O)(=O)N(C)C[C@@H]2OCc3ccccc3-c3c(n(C)c4ccccc34)C(=O)N([C@H](C)CO)C[C@@H]2C)cc1	Pf Dd2 growth -92 (no result: IDH1 R132H inh, GASC1 inh, Tcruzi prolif)
CN1c2ccc(C3=CCCCC3)cc2[C@H]2[C@H](CCN2C(=O)C2CC2)[C@@H]1CO	Pf Dd2 growth -89 (no result: IDH1 R132H inh, GASC1 inh, Tcruzi prolif)
C[C@@H]1CN([C@@H](C)CO)C(=O)c2cc(NC(=O)Nc3ccccc3)ccc2O[C@@H]1CN(C)C(=O)Nc1cccc2ccccc12	Pf Dd2 growth -91
Cn1c(SCC(=O)n2c3c(c4ccccc42)CCCC3)nnc1-c1cccc([N+](=O)[O-])c1	none (no result: GASC1 inh, Pf Dd2 growth, Tcruzi prolif)
CO[C@@H](CN(C)C(=O)Nc1ccc(Cl)cc1)[C@H](C)CN(Cc1ccccc1Cl)[C@@H](C)CO	none
O=C(CSc1nnc(-c2ccc(Br)cc2)o1)Nc1cccc(C(=O)N2CCOCC2)c1	none (no result: GASC1 inh, Pf Dd2 growth, Tcruzi prolif)
Cc1ccc(C(C)C)c(OCC(=O)Nc2ccccc2C#N)c1	none (no result: GASC1 inh, Pf Dd2 growth, Tcruzi prolif)
C[C@@H]1CN([C@@H](C)CO)C(=O)c2ccccc2-c2ccccc2CO[C@H]1CN(C)C(=O)Nc1cccc(F)c1	Pf Dd2 growth -83 (no result: IDH1 R132H inh)
COc1cccc(C#Cc2ccc3c(c2)O[C@H](CN(C)C)[C@H](C)CN([C@H](C)CO)S3(=O)=O)c1	none
C[C@@H]1CCCCO[C@@H](CN(C)C(=O)C2CCCCC2)[C@@H](C)CN([C@@H](C)CO)C(=O)c2cc(NC(=O)C3CCCCC3)ccc2O1	Pf Dd2 growth -85.5
COc1cccc(-c2ccc3c(c2)[C@@H]2[C@@H](CCN2C(=O)C2CCCC2)[C@H](CO)N3)c1	Pf Dd2 growth -86 (no result: IDH1 R132H inh, Tcruzi prolif)
Cc1ccc(S(=O)(=O)N(C)C[C@@H]2Oc3cc(C4=CCCC4)ccc3S(=O)(=O)N([C@H](C)CO)C[C@@H]2C)cc1	none (no result: Tcruzi prolif)
CC(C)NC(=O)Nc1cccc2c1O[C@@H](CN(C)CC1CCCCC1)[C@H](C)CN([C@@H](C)CO)C2=O	Pf Dd2 growth -81 (no result: Tcruzi prolif)
C[C@H](CO)N1C[C@H](C)[C@H](CN(C)C(=O)Nc2ccc(C(F)(F)F)cc2)Oc2c(NC(=O)CCCCCC(=O)Nc3ccccc3N)cccc2C1=O	Pf Dd2 growth -88.6 (no result: Tcruzi prolif)
C[C@@H]1CN([C@H](C)CO)C(=O)c2cccc(NC(=O)CCCCCC(=O)Nc3ccccc3N)c2O[C@@H]1CN(C)C(=O)Nc1ccc(C(F)(F)F)cc1	Pf Dd2 growth -88.0 (no result: IDH1 R132H inh, Tcruzi prolif)
